Results taken from ChEMBL document CHEMBL4411328, “Synthesis and Structural/Functional Characterization of Selective M14 Metallocarboxypeptidase Inhibitors Based on Phosphinic Pseudopeptide Scaffold: Implications on the Design of Specific Optical Probes” (J Med Chem, 2019).
The source made the active and inactive calls. The rule behind the calls is not given here.

Legend:
[1] = target: Cytosolic carboxypeptidase 6 (Homo sapiens) (UniProt Q5VU57); assay: Inhibition of human CCP6 at 1 nM to 1 mM using tubulin as substrate preincubated for 45 mins measured at 30 sec intervals for 15 mins by UV/vis-spectrophotometry
In short: (§1)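 hCCP1 or hCCP6 at 1.0x10-6 g with tubulin (12.5x10-5 g) as substrate in 20 mM Tris-HCl pH 7.5, 100 mM NaCl. Enzyme, inhibitor and buffer preincubated 45 min at 37 °C before substrate addition; run in triplicate.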

Homo sapiens = species: Homo sapiens; assay: Inhibition of pepsin (unknown origin) at 1 nM to 1 mM using H-Leu-Ser-p-nitro-Phe-Nle-Ala-Leu-OMe peptide as substrate preincubated for 45 mins measured at 30 sec intervals for 15 mins by UV/vis-spectrophotometry
In short: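 Pepsin 1.0x10-8 M with 2.0x10-4 M LSPNP substrate in 100 mM acetate pH 4.4, monitored at 310 nm. Inhibitor preincubated with enzyme 45 min at 37 °C; initial velocities over 15 min at 30-sec intervals; triplicate.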

[2] = target: Carboxypeptidase B2 (Homo sapiens) (UniProt Q96IY4); assay: Inhibition of human TAFI at 1 nM to 1 mM using AAFA as substrate preincubated for 45 mins measured at 30 sec intervals for 15 mins by UV/vis-spectrophotometry
In short: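 Absorbance at 355 nm. Preincubation 45 min at 37 °C with inhibitor before substrate addition. Initial velocities from 30-sec reads over 15 min; triplicates.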

Papain (Carica papaya) = Papain (Carica papaya) (UniProt P00784); assay: Inhibition of papaya papain at 1 nM to 1 mM using L-pyroglutamyl-Lphenylalanyl-L-leucine-p-nitroanilide peptide as substrate preincubated for 45 mins measured at 30 sec intervals for 15 mins by UV/vis-spectrophotometry
In short: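 Papain 4.5x10-8 M, PFLNA substrate 4.0x10-4 M, buffer 100 mM phosphate pH 6.5, 100 mM KCl, 0.1 mM EDTA, 3 mM DTT, 0.05% w/v Brij-35; read at 414 nm. 45 min preincubation at 37 °C with inhibitor; initial velocities, 30-sec reads for 15 min, triplicate.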

Collagenase 3 = Collagenase 3 (Homo sapiens, UniProt P45452); assay: Inhibition of human MMP13 using fluorogenic Mca-Pro-Leu-Gly-Leu-Dpa-Ala-Arg-NH2 peptide as substrate preincubated for 45 mins measured at 30 sec intervals for 15 mins by UV/vis-spectrophotometry
In short: (§2)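 MMPs at nanomolar level with fluorogenic Mca-Pro-Leu-Gly-Leu-Dpa-Ala-Arg-NH2 substrate in 50 mM Tris-HCl pH 6.8, 10 mM CaCl2. Enzyme, inhibitor and buffer preincubated 45 min at 37 °C, then substrate added; initial velocities from 30-sec reads over 15 min, in triplicate.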

[3] = target: Carboxypeptidase N catalytic chain (Homo sapiens) (UniProt P15169); assay: Inhibition of human CPN at 1 nM to 1 mM using N-(3-[2-furyl]acryloyl)-alanyl-lysine-OH as substrate preincubated for 45 mins measured at 30 sec intervals for 15 mins by UV/vis-spectrophotometry
In short: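 hCPN at 2.0x10-9 M with 2.0x10-4 M FAAK substrate in 20 mM Tris-HCl pH 7.5, 100 mM NaCl, followed at 330 nm. Enzyme and inhibitor preincubated 45 min at 37 °C before substrate. Initial velocities read every 30 sec over 15 min, triplicate.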

Stromelysin-2 = Stromelysin-2 (Homo sapiens, UniProt P09238); assay: Inhibition of human MMP10 using fluorogenic Mca-Pro-Leu-Gly-Leu-Dpa-Ala-Arg-NH2 peptide as substrate preincubated for 45 mins measured at 30 sec intervals for 15 mins by UV/vis-spectrophotometry; in short: as §2
HEK-293T [4] = assay: Cytotoxicity against HEK293T cells by fluorescence confocal microscopy; assay type: cell-based; conditions: human
Bos taurus = species: Bos taurus; assay: Inhibition of bovine trypsin at 1 nM to 1 mM using Nalpha-benzoyl-L-arginine 4-nitroanilide hydrochloride as substrate preincubated for 45 mins measured at 30 sec intervals for 15 mins by UV/vis-spectrophotometry
HeLa = assay: Cytotoxicity against human HeLa cells by fluorescence confocal microscopy; assay type: cell-based
[5] = target: Cytosolic carboxypeptidase 1 (Homo sapiens) (UniProt Q9UPW5); assay: Inhibition of human CCP1 at 1 nM to mM using tubulin as substrate preincubated for 45 mins measured at 30 sec intervals for 15 mins by UV/vis-spectrophotometry; in short: as §1
[6] = target: Macrophage metalloelastase (Homo sapiens, UniProt P39900); assay: Inhibition of human MMP12 using fluorogenic Mca-Pro-Leu-Gly-Leu-Dpa-Ala-Arg-NH2 peptide as substrate preincubated for 45 mins measured at 30 sec intervals for 15 mins by UV/vis-spectrophotometry; in short: as §2
HEK-293T [7] = assay: Cytotoxicity against HEK293T cells assessed as reduction in cell viability at 1 to 5 uM after 24 hrs by XTT assay; assay type: cell-based; conditions: human
In short: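 Cells were exposed to compound at 1 and 5 µM for 24h in culture, and viability was then read by the XTT assay.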

Chain of Cytosolic carboxypeptidase 1 (Homo sapiens) (Q9UPW5 whole entry): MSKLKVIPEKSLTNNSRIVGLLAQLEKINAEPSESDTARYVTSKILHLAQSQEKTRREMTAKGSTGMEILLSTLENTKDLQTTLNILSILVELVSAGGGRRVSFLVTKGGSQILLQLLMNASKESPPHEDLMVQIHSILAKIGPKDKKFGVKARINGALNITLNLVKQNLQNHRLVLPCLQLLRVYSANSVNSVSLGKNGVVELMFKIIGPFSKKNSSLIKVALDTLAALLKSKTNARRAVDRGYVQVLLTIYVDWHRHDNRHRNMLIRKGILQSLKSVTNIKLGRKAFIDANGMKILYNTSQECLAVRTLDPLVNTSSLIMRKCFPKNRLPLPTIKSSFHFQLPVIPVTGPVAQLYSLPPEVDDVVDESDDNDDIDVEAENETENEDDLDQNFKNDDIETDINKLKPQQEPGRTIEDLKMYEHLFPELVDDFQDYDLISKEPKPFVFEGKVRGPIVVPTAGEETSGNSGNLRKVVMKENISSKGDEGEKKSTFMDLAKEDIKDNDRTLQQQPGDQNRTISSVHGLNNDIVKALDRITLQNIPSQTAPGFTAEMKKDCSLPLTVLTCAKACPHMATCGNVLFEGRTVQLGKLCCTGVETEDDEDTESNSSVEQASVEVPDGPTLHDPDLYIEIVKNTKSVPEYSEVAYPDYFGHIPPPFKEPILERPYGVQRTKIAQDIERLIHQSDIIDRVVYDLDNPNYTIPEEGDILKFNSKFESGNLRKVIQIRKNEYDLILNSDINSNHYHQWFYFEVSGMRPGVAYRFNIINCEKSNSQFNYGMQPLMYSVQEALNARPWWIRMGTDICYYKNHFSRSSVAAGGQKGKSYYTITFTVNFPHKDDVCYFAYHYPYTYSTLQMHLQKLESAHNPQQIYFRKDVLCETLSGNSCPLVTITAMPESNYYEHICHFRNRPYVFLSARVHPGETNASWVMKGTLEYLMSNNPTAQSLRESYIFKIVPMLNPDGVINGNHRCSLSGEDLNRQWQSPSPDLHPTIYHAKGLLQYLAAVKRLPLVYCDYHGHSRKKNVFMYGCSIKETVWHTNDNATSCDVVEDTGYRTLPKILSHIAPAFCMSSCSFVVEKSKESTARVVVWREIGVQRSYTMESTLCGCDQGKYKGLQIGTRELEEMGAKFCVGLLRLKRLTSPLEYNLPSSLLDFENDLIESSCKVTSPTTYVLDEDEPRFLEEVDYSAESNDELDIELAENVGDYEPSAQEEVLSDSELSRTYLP
Chain of Cytosolic carboxypeptidase 6 (Homo sapiens) (Q5VU57 whole entry): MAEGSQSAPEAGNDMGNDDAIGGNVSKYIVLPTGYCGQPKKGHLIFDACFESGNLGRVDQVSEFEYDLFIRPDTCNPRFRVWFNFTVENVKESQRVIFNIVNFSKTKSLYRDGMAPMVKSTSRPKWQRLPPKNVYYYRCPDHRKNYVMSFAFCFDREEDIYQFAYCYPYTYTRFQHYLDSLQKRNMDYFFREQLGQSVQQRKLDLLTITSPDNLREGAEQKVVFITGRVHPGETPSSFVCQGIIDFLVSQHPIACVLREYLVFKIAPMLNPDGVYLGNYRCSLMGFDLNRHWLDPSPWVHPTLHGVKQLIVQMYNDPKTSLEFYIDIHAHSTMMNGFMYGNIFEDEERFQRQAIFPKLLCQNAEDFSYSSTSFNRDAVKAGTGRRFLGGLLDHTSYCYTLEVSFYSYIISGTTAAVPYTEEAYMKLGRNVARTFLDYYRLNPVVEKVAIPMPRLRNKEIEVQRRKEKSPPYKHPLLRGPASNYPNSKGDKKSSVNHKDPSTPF
Chain of Macrophage metalloelastase (P39900 whole entry): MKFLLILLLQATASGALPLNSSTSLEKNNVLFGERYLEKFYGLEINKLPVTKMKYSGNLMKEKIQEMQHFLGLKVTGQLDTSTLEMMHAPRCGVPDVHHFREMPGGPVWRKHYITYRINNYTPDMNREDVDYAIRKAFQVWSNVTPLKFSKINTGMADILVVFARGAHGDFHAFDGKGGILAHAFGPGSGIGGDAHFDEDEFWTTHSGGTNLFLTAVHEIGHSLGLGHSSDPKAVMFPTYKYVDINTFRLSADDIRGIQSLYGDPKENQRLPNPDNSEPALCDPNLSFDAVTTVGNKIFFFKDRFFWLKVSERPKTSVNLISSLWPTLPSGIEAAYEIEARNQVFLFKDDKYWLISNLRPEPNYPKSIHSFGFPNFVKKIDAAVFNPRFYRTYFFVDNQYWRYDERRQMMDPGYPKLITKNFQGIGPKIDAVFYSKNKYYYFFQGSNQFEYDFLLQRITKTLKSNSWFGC
Chain of Papain (Carica papaya) (P00784 whole entry): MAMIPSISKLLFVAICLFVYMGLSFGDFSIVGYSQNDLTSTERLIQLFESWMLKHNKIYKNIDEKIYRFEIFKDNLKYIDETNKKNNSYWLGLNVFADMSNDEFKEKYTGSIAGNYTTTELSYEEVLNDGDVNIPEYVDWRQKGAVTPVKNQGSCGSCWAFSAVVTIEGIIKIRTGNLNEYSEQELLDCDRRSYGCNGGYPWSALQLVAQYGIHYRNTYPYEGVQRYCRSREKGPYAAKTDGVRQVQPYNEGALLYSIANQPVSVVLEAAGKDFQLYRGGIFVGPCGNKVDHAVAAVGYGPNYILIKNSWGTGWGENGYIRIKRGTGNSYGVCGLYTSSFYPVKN
Chain of Carboxypeptidase B2 (Homo sapiens) (Q96IY4 whole entry): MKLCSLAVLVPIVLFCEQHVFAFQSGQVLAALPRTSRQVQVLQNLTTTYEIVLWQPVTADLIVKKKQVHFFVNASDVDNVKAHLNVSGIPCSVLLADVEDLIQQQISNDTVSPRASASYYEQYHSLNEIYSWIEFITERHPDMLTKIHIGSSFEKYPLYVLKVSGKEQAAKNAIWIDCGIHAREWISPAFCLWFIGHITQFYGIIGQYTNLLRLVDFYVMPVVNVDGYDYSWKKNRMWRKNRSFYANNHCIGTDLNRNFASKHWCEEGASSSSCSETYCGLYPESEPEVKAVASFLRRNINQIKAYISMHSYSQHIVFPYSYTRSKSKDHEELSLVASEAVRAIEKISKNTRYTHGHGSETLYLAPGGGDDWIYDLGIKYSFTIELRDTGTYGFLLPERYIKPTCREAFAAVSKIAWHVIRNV
Chain of Carboxypeptidase N catalytic chain (Homo sapiens) (P15169 whole entry): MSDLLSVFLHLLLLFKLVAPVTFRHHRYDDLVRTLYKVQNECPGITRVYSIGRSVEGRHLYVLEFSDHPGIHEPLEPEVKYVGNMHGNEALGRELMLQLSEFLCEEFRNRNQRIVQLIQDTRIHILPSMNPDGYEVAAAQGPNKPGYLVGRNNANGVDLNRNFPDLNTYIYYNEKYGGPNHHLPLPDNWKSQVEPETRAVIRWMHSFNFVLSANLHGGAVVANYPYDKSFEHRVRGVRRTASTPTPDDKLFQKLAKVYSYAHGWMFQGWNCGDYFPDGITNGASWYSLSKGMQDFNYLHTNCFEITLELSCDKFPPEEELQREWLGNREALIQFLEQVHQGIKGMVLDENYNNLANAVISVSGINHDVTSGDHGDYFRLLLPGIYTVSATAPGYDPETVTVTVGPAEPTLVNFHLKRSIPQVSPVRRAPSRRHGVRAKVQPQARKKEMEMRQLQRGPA
Chain of Stromelysin-2 (P09238 whole entry): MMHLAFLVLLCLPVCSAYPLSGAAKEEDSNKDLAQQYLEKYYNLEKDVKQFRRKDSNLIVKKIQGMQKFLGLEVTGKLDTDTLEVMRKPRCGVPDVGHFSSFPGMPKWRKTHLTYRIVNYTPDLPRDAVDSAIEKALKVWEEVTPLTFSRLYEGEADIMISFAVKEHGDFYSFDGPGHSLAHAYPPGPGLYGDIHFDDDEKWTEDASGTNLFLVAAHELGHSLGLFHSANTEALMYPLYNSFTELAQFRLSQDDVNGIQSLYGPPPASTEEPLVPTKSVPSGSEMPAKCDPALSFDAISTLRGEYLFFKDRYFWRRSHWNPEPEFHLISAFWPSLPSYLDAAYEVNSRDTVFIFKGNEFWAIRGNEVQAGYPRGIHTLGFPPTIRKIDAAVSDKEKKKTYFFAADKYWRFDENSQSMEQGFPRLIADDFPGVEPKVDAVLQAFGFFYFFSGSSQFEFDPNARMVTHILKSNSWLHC

SMILES	inhibition [1]	inhibition (Homo sapiens)	inhibition [2]	inhibition (Papain (Carica papaya))	Ki (Collagenase 3)	inhibition [3]	Ki (Stromelysin-2)	Activity (HEK-293T [4])	inhibition (Bos taurus)	Activity (HeLa)	inhibition [5]	Ki [6]	Activity (HEK-293T [7])
C[C@H](NC(=O)[C@H](Cc1ccc(O)cc1)NC(=O)COCCOCCNC(=O)CCOCCOCCOCCNC(=O)CCc1ccc(C(=C\C=C2\N(CCCCS(=O)(=O)O)c3ccc4c(S(=O)(=O)[O-])cc(S(=O)(=O)O)cc4c3C2(C)C)/C=C/C2=[N+](CCCCS(=O)(=O)O)c3ccc4c(S(=O)(=O)O)cc(S(=O)(=O)O)cc4c3C2(C)C)cc1)P(=O)(O)C[C@@H](CCc1ccccc1)C(=O)O	inactive	inactive	inactive	inactive	562 nM	inactive	983 nM	Non-Toxic	inactive	Non-Toxic	inactive	1340 nM	
CC(=O)N[C@@H](Cc1ccc(O)cc1)C(=O)N[C@@H](C)P(=O)(O)C[C@@H](CCc1ccccc1)C(=O)O													Non-Toxic
